Measured values published in ChEMBL document CHEMBL4177603 (Bioorg Med Chem Lett, 2017).
Active and inactive are the calls of the source. No cut-off for these calls is given here.

Experiments:
[1] = target: T1, 5-hydroxytryptamine receptor 1B (Homo sapiens, UniProt P28222); assay: Agonist activity at human 5-HT1B receptor expressed in HeLa cells assessed as increase in cAMP accumulation at 10 uM measured after 20 mins by HTRF method relative to control; assay type: functional, cell-based
Cytochrome P450 2C9 = Cytochrome P450 2C9 (Homo sapiens, UniProt P11712); assay: Inhibition of CYP2C9 (unknown origin); assay type: ADME
[2] = target: Sodium channel protein type 9 subunit alpha (Rattus norvegicus, UniProt O08562); assay: Inhibition of rat Nav1.7 expressed in HEK cells by patch clamp electrophysiology method; assay type: cell-based
[3] = target: D(2) dopamine receptor (Homo sapiens) (UniProt P14416); assay: Agonist activity at recombinant human D2S receptor expressed in HEK293 cells assessed as effect on impedance at 10 uM by cellular dielectric spectroscopic method relative to control; assay type: cell-based
[4] = Primary phase half-life in dog at 0.3 mg/kg, iv via infusion for 0.5 hrs; assay type: ADME, organism-based, Canis lupus familiaris; settings: in vivo, read-out: alphat1/2 (converted)
Procedure, shortened: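 Dog IV pharmacokinetics, with half-life reported as two values: α (initial phase) and β (terminal phase) of the disposition profile.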

[5] = target: T2, Sodium channel protein type 5 subunit alpha (Homo sapiens, UniProt Q14524); assay: Inhibition of human Nav1.5 expressed in HEK cells by automated patchXpress electrophysiology method; assay type: ADME, cell-based
Cytochrome P450 2C19 = Cytochrome P450 2C19 (Homo sapiens, UniProt P33261); assay: Inhibition of CYP2C19 (unknown origin); assay type: ADME
[6] = target: Prostaglandin G/H synthase 2 (Homo sapiens, UniProt P35354); assay: Inhibition of recombinant human COX2 using arachidonic acid as substrate measured after 5 mins by fluorescence assay
[7] = target: 3',5'-cyclic-AMP phosphodiesterase 4D (Homo sapiens) (UniProt Q08499); assay: Inhibition of recombinant human PDE4D2 at 10 uM using [3H]cAMP as substrate measured after 20 mins by scintillation counting method relative to control
[8] = Inhibition of dog Nav1.7 expressed in HEK cells by automated patchXpress electrophysiology method; assay type: cell-based; settings: HEK293
[9] = target: Cholecystokinin receptor type A (Homo sapiens) (UniProt P32238); assay: Agonist activity at recombinant human CCK1 receptor expressed in CHOK1 cells assessed as increase in cAMP accumulation at 10 uM after 30 mins by HTRF assay relative to control
[10] = Clearance in iv dosed mouse blood; assay type: ADME, organism-based; settings: whole blood
Procedure, shortened: (§1)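 Blood clearance was calculated from the measured plasma clearance and the measured blood:plasma ratio.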

[11] = target: Muscarinic acetylcholine receptor M3 (Homo sapiens) (UniProt P20309); assay: Agonist activity at human M3 receptor expressed in CHOK1 cells assessed as increase in calcium flux at 10 uM by fluorimetric method relative to control; assay type: functional, cell-based
[12] = Biliary clearance in rat at 0.3 mg/kg, iv via infusion for 1 hr; assay type: ADME, organism-based, Bile; settings: in vivo
[13] = target: Peroxisome proliferator-activated receptor gamma (Homo sapiens) (UniProt P37231); assay: Displacement of [3H]rosiglitazone from recombinant human PPARgamma at 10 uM after 120 mins by scintillation counting method
[14] = Intrinsic clearance in human liver microsomes; assay type: ADME, microsome; settings: read-out: CLH
[15] = target: Adenosine receptor A1 (Homo sapiens) (UniProt P30542); assay: Agonist activity at recombinant human adenosine A1 receptor expressed in mouse BA/F3 cells assessed as increase in calcium flux at 10 uM by spectrophotometric method relative to control; assay type: functional, cell-based
[16] = target: D(1A) dopamine receptor (Homo sapiens) (UniProt P21728); assay: Agonist activity at recombinant human D1 receptor expressed in CHOK1 cells assessed as increase in cAMP accumulation at 10 uM after 30 mins by HTRF assay relative to control; assay type: functional, cell-based
[17] = target: T1, 5-hydroxytryptamine receptor 1B; assay: Agonist activity at human 5-HT1B receptor expressed in HeLa cells assessed as increase in cAMP accumulation measured after 20 mins by HTRF method; assay type: functional, cell-based
[18] = target: Glutamate NMDA receptor (Rattus norvegicus) (UniProt P35439+Q00959+Q00960+Q00961+Q62645+Q8VHN2+Q9R1M7); assay: Displacement of [3H]CGP 39653 from rat brain NMDA receptor at 10 uM after 60 mins by scintillation counting method
Cytochrome P450 2C8 = Cytochrome P450 2C8 (Homo sapiens, UniProt P10632); assay: Inhibition of CYP2C8 (unknown origin); assay type: ADME
[19] = target: Mu-type opioid receptor (Homo sapiens) (UniProt P35372); assay: Displacement of [3H]DAMGO from recombinant human MOR at 10 uM after 120 mins by scintillation counting method
[20] = target: Beta-2 adrenergic receptor (Homo sapiens) (UniProt P07550); assay: Antagonist activity at recombinant human beta2 receptor expressed in CHOK1 cells assessed as inhibition of isoproterenol-induced cAMP accumulation at 10 uM after 30 mins by HTRF assay relative to control; assay type: functional, cell-based
[21] = Clearance in rat plasma at 0.3 mg/kg, iv via infusion for 1 hr; assay type: ADME, organism-based
[22] = Intrinsic clearance in human hepatocytes assessed per million cells; assay type: ADME, cell-based, Hepatocyte; settings: read-out: CLH
[23] = Solubility of the compound in aqueous buffer at pH 3.2; assay type: physicochemical
Rattus norvegicus = species: Rattus norvegicus; assay: Displacement of [3H]nitrendipine from L-type calcium channel dihydropyridine (nifedipine) binding site in rat brain 10 uM measured after 90 mins by scintillation counting method
[24] = target: Voltage-gated inwardly rectifying potassium channel KCNH2 (Homo sapiens, UniProt Q12809); assay: Displacement of [3H]Dofetilide from recombinant human ERG after 60 mins by scintillation counting method
[25] = target: Sodium-dependent serotonin transporter (Homo sapiens) (UniProt P31645); assay: Displacement of [3H]imipramine from recombinant human […] at 10 uM after 60 mins by scintillation counting method
[26] = Intrinsic clearance in mouse hepatocytes assessed per million cells; assay type: ADME, cell-based, Hepatocyte; settings: read-out: CLH
[27] = target: T2, Sodium channel protein type 5 subunit alpha; assay: Inhibition of human Nav1.5 by Q-patch clamp electrophysiology method
[28] = Drug recovery in bile duct-cannulated rat bile at 0.3 mg/kg, iv via infusion for 1 hr; assay type: ADME, organism-based; settings: read-out: Drug recovery
[29] = target: Sodium-dependent noradrenaline transporter (Homo sapiens, UniProt P23975); assay: Displacement of [3H]nisoxetine from recombinant human norepinephrine transporter after 120 min by scintillation counting method
[30] = Inhibition of sodium channel site2 (unknown origin) by radioligand binding assay relative to control; design: species or system Homo sapiens
[31] = Clearance in rat blood at 0.3 mg/kg, iv via infusion for 1 hr; assay type: ADME, organism-based; settings: whole blood; procedure, shortened: as §1
Mus musculus = assay: Analgesic activity in mouse assessed as inhibition of formalin-induced pain at 0.28 to 5.4 mg/kg, iv pretreated for 90 mins followed by formalin addition measured up to 40 mins; assay type: functional, organism-based
[32] = target: Beta-1 adrenergic receptor (Homo sapiens) (UniProt P08588); assay: Agonist activity at recombinant human beta1 receptor expressed in HEK293 cells assessed as increase in cAMP accumulation at 10 uM after 30 mins by HTRF assay relative to control; assay type: functional, cell-based
[33] = Protein binding in mouse plasma assessed as fraction unbound; assay type: ADME, cell-free

T1 sequence (P28222 whole entry): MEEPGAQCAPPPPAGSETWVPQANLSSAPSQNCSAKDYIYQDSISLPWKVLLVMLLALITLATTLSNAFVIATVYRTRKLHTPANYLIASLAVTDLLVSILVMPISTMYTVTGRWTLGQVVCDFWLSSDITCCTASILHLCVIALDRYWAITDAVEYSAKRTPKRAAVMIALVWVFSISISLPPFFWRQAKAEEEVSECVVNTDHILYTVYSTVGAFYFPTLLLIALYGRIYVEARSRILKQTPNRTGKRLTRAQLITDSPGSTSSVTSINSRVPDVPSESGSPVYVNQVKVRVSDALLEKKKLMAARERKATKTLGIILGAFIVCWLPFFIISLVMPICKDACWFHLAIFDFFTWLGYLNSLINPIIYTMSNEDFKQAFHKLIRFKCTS
Chain of Sodium-dependent noradrenaline transporter (P23975 whole entry): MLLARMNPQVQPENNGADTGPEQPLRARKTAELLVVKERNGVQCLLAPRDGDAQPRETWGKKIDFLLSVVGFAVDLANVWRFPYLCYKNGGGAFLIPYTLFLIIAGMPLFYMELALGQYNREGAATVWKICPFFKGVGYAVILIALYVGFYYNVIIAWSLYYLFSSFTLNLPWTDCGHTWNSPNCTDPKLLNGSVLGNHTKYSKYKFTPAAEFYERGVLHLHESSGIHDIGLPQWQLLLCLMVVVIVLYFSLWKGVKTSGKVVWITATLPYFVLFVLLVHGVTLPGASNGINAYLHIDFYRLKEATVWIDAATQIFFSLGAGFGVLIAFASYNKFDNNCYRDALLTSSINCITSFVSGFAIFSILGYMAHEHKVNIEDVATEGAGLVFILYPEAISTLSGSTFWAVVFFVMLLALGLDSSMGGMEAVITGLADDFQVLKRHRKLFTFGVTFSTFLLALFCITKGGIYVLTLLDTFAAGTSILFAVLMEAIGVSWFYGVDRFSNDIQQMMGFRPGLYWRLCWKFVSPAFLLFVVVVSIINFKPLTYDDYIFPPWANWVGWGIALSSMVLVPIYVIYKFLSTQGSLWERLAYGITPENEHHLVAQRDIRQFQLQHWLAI
T2 sequence (Q14524 whole entry): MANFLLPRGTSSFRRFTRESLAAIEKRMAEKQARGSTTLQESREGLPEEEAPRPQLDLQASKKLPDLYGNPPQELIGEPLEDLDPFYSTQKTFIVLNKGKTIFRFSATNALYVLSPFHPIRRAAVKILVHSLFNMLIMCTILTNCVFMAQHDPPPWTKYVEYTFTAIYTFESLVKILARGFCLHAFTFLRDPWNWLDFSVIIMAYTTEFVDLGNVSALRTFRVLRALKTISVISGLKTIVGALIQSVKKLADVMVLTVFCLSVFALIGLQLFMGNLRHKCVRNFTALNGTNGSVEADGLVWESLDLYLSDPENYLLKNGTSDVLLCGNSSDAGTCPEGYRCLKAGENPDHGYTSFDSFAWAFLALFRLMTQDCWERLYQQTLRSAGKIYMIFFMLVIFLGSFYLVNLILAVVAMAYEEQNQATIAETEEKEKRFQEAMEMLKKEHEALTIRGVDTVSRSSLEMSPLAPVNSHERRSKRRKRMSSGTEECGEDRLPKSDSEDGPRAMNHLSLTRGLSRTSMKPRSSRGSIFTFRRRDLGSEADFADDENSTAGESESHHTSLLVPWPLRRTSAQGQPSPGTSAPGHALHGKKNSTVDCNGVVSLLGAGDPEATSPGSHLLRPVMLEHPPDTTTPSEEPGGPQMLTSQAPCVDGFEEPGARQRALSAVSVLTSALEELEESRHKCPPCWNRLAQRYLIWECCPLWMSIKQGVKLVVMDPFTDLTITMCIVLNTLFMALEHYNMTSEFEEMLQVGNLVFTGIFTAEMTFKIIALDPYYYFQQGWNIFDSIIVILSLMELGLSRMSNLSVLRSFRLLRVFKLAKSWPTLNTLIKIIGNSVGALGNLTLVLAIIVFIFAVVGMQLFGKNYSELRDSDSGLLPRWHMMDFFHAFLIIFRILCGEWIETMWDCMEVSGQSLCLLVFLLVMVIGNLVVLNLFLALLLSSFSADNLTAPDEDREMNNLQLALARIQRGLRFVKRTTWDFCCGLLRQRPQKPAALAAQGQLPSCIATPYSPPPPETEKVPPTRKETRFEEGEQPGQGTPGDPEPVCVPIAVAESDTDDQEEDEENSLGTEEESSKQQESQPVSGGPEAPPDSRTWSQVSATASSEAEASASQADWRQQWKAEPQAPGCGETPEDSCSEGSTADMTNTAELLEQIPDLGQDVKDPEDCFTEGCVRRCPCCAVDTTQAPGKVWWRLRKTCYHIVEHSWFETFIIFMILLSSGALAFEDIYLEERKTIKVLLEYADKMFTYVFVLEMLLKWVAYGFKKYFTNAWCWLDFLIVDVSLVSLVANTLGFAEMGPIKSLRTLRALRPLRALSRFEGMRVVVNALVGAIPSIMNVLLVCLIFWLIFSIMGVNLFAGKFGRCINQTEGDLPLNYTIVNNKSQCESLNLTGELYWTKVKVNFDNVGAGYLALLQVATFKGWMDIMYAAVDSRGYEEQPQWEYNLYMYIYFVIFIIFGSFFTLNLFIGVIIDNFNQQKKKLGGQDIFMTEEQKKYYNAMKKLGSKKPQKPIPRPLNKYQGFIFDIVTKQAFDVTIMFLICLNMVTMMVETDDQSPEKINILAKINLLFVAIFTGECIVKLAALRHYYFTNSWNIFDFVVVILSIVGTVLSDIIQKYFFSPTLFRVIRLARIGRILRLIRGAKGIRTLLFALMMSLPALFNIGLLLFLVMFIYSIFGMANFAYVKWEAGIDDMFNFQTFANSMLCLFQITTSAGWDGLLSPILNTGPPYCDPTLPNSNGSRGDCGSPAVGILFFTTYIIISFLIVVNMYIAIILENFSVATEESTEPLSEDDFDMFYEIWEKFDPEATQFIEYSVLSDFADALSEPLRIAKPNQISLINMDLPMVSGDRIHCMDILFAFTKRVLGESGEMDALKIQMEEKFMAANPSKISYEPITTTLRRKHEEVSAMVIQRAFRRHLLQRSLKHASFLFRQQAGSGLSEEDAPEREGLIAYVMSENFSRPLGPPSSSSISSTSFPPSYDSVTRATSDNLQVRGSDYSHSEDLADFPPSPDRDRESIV
Chain of Beta-2 adrenergic receptor (Homo sapiens) (P07550 whole entry, looked up, the tested form may be a part): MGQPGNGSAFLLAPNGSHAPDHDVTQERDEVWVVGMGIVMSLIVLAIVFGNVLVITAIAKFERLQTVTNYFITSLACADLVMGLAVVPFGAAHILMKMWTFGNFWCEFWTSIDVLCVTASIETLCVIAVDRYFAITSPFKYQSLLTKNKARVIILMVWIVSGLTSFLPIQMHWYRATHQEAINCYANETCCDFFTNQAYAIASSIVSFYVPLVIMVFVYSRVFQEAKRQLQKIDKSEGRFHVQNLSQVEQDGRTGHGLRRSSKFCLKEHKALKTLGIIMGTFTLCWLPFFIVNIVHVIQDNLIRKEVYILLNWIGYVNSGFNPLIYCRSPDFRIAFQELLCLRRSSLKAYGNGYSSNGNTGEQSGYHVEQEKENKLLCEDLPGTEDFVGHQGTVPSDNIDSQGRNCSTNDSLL
Chain of 3',5'-cyclic-AMP phosphodiesterase 4D (Homo sapiens) (Q08499 whole entry): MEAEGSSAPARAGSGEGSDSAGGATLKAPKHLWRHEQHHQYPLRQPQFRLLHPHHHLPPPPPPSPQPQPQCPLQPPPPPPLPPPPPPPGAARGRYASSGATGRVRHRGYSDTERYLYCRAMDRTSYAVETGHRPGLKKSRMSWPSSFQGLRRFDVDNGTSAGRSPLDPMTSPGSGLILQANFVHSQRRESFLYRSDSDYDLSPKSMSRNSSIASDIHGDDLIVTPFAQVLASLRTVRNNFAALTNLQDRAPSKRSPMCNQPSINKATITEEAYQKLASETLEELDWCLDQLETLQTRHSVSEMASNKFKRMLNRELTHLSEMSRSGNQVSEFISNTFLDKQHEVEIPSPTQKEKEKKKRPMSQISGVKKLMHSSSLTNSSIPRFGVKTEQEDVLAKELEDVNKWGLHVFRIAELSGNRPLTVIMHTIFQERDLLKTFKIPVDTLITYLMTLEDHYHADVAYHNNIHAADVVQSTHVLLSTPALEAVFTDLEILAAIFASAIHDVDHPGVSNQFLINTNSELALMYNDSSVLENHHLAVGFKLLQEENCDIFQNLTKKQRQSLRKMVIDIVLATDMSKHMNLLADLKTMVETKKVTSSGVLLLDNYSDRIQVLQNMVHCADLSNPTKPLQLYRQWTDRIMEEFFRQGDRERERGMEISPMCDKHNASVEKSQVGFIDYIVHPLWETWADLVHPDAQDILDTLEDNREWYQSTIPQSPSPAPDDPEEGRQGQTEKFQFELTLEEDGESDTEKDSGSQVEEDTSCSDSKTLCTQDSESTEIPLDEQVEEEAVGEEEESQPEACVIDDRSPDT
Chain of Sodium-dependent serotonin transporter (Homo sapiens) (P31645 whole entry, looked up): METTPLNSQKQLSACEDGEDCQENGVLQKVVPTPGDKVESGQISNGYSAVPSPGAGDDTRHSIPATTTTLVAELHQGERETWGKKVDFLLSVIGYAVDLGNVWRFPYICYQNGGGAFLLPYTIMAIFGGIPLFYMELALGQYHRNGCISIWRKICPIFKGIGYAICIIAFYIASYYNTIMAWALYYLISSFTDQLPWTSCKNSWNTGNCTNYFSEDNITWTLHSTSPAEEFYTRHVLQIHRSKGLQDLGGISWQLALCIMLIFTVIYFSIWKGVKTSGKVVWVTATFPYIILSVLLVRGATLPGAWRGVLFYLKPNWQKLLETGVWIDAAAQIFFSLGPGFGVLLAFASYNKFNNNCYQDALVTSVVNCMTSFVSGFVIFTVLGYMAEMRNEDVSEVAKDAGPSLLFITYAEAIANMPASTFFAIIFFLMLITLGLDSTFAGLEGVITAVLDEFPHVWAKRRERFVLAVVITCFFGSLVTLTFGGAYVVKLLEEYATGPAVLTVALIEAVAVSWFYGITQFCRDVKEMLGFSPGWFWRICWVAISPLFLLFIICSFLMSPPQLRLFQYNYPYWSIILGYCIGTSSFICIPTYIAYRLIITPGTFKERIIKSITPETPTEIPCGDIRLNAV

With `N#Cc1cc(S(=O)(=O)Nc2ncns2)ccc1Oc1ccc(-c2cccc(C(F)(F)F)c2)cc1-c1ccnc(CNCCC2CCNCC2)c1` as the molecule, how does the Activity [1] read?
Its Activity is 141%.

What about the IC50 (Cytochrome P450 2C9) of the same molecule?
Its IC50 is 3.75 µM.

What about the IC50 [2] of the same molecule?
The IC50 was 75 nM.

What about the Activity [3] of the same molecule?
Its Activity is -2%.

And the half-life [4]?
Its half-life is 3.42 min.

And the IC50 [5]?
Its IC50 is 2000 to 2590 nM.

And the IC50 (Cytochrome P450 2C19)?
Its IC50 is 1320 nM.

What about the IC50 [6] of the same molecule?
The IC50 was 3.65 µM.

What about the inhibition [7] of the same molecule?
Its inhibition is -8%.

What about the IC50 [8] of the same molecule?
Its IC50 is under 0.03 nM.

What about the Activity [9] of the same molecule?
Its Activity is 4%.

And the clearance [10]?
Its clearance is 67.2 mL/min/kg.

What about the Activity [11] of the same molecule?
Its Activity is 8%.

What about the CL [12] of the same molecule?
Its CL is 44 mL/min/kg.

And the inhibition [13]?
Its inhibition is 33.4%.

And the microsomal CLint [14]?
The microsomal CLint was under 8 µL/min/mg.

And the Activity [15]?
The Activity was 107%.

What about the Activity [16] of the same molecule?
The Activity was 6%.

And the EC50 [17]?
Its EC50 is over 10 µM.

And the inhibition [18]?
Its inhibition is 21%.

What about the IC50 (Cytochrome P450 2C8) of the same molecule?
Its IC50 is 6.17 µM.

What about the inhibition [19] of the same molecule?
Its inhibition is 46%.

And the inhibition [20]?
Its inhibition is 11%.

And the clearance [21]?
Its clearance is 83.1 mL/min/kg.

And the hepatocyte CLint [22]?
Its hepatocyte CLint is 6.5 µL/min/1e6 cells.

And the solubility [23]?
The solubility was over 906 µg/mL.

And the inhibition (Rattus norvegicus)?
Its inhibition is 31%.

And the Ki [24]?
Its Ki is 1090 nM.

And the inhibition [25]?
The inhibition was 40%.

And the hepatocyte CLint [26]?
The hepatocyte CLint was under 3 µL/min/1e6 cells.

And the IC50 [27]?
Its IC50 is 12.8 µM.

And the dose excreted at 1 h [28]?
The dose excreted at 1 h was 74%.

And the IC50 [29]?
The IC50 was 4.25 µM.

And the Ki [29]?
The Ki was 3.16 µM.

What about the IC50 [30] of the same molecule?
Its IC50 is 48 nM.

What about the Ki [30] of the same molecule?
Its Ki is 43 nM.

What about the clearance [31] of the same molecule?
Its clearance is 178 mL/min/kg.

What about the inhibition (Mus musculus) of the same molecule?
The inhibition was “inactive”.

What about the Activity [32] of the same molecule?
The Activity was -4%.

What about the fraction unbound [33] of the same molecule?
The fraction unbound was 0.00281.
